ChEMBL document CHEMBL1123394, “Systematic synthesis and biological evaluation of alpha- and beta-D-xylofuranosyl nucleosides of the five naturally occurring bases in nucleic acids and related analogues” (J Med Chem, 1986)
Converted amounts (≈) assume the structure as drawn.

What was measured:
[1] = Concentration required to reduce protein synthesis in primary rabbit kidney cells usingi [3H2-4,5]leucine incorporation; type: functional; conditions: Oryctolagus cuniculus, read-out: ID50 (the source's name)
How it was run: (§1)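 Primary rabbit kidney cells with compounds in growth medium at 100, 10, or 1 μg/mL or less. Cell number and incorporation of [3H-methyl]dThd (DNA), [3H-5]Urd (RNA) or [3H2-4,5]leucine (protein) measured. ID50 taken as the dose giving 50% reduction in cell number or in DNA, RNA or protein synthesis.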

HeLa [2] = experiment: Antiviral activity was measured against vesicular stomatitis virus in HeLa cells.; type: functional; conditions: Homo sapiens
How it was run: (§2)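 Inhibition of virus-induced cytopathogenicity in cell culture. Compounds were dissolved in growth medium at 100, 10 or 1 μg/mL or less.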

WI-38 [3] = experiment: Concentration required for microscopically detectable alteration of the normal cell morphology in Wi-38 cells.; type: functional; conditions: Homo sapiens
How it was run: (§3)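 Host-cell morphology inspected microscopically for detectable alteration, with compounds in growth medium at up to 200 or 400 μg/mL.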

[4] = Concentration required for microscopically detectable alteration of the normal cell morphology in PRK cells.; type: functional; conditions: Oryctolagus cuniculus; how it was run: as §3
Vero [5] = experiment: Antiviral activity was measured against forest virus in african green monkey kidney (Vero B) cells.; type: functional; conditions: Chlorocebus sabaeus
How it was run: (§4)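 Inhibition of virus-induced cytopathogenicity scored in cell culture monolayers. Test compounds dissolved in growth medium at 100, 10, or 1 μg/mL or less.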

Vero [6] = experiment: Antiviral activity was measured against Parainfluenza virus-3 in african green monkey kidney (Vero B) cells.; type: functional; conditions: Chlorocebus sabaeus; how it was run: as §4
[7] = Antiviral activity was measured against Herpes simplex virus (HSV-2 G) in rabbit kidney cells.; type: functional; conditions: Oryctolagus cuniculus; how it was run: as §4
Mus musculus [8] = experiment: Efficacy expressed as number of surviving mice infected with herpetic encephalitis at dose of 150 mg/kg; type: functional
How it was run: (§5)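 Young mice (10 g) were inoculated intracerebrally with 0.03 mL of herpes simplex virus suspension containing ca. 4 CCID50. Compound was given at 75 or 150 mg/kg per day as two daily intraperitoneal injections for 4 days. Read-out was the number of surviving mice.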

WI-38 [9] = experiment: Antiviral activity was measured against Rhino virus-9 in human diploid (WI-38) cells.; type: functional; how it was run: as §4
[10] = Concentration required to reduce RNA synthesis in primary rabbit kidney cells using [3H-5]-Urd incorporation; type: functional; conditions: Oryctolagus cuniculus, read-out: ID50 (the source's name); how it was run: as §1
Vero [11] = experiment: Antiviral activity was measured against Reo virus-1 in african green monkey kidney (Vero B) cells.; type: functional; conditions: Chlorocebus sabaeus; how it was run: as §4
Mus musculus [12] = experiment: Toxicity of compound against mice was determined at a concentration of 100 mg/kg; type: organism-based; design: dose 100 mg/kg; conditions: in vivo
How it was run: (§6)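 Swiss mice (20-24 g) received a single intraperitoneal dose of 100-2,000 mg/kg. Compound was suspended in distilled water containing 0.2 g Tween 80 and 0.2 g (carboxymethyl)cellulose per 100 mL. Mice were followed for 14 days for acute toxicity.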

Vero [13] = experiment: Antiviral activity was measured against Coxsackie virus B4 in african green monkey kidney (Vero B) cells.; type: functional; conditions: Chlorocebus sabaeus; how it was run: as §4
Mus musculus [14] = experiment: Toxicity of compound against mice was determined at a concentration of 250 mg/kg; type: organism-based; design: dose 250 mg/kg; conditions: in vivo; how it was run: as §6
[15] = Concentration required to reduce DNA synthesis in primary rabbit kidney cells using [3H-Methyl]-dThd incorporation; type: functional; conditions: Oryctolagus cuniculus, read-out: ID50 (the source's name); how it was run: as §1
[16] = Antiviral activity was measured against Vaccinia virus in rabbit kidney cells.; type: functional; conditions: Oryctolagus cuniculus; how it was run: as §2
[17] = dose required to reduce primary rabbit kidney cell growth; type: functional; conditions: Oryctolagus cuniculus, read-out: ID50 (the source's name); how it was run: as §1
Mus musculus [18] = species on record: Mus musculus; experiment: Efficacy expressed as number of surviving mice infected with herpetic encephalitis at dose of 75 mg.kg; type: functional; how it was run: as §5
WI-38 [19] = experiment: Antiviral activity was measured against Rhino virus-1A in human diploid (WI-38) cells.; type: functional; how it was run: as §4
Vero [20] = experiment: Concentration required for microscopically detectable alteration of the normal cell morphology in Vero B cells.; type: functional; conditions: Chlorocebus sabaeus; how it was run: as §3
[21] = Antiviral activity was measured against Herpes simplex virus (HSV-1 KOS) in rabbit kidney cells.; type: functional; conditions: Oryctolagus cuniculus; how it was run: as §2
[22] = Antiviral activity was measured against Vesicular stomatitis virus in rabbit kidney cells.; type: functional; conditions: Oryctolagus cuniculus; how it was run: as §2
HeLa [23] = experiment: Concentration required for microscopically detectable alteration of the normal cell morphology in HeLa cells.; type: functional; conditions: Homo sapiens; how it was run: as §3
Vero [24] = experiment: Antiviral activity was measured against Sindbis virus in african green monkey kidney (Vero B) cells.; type: functional; conditions: Chlorocebus sabaeus; how it was run: as §4
Mus musculus [25] = experiment: Efficacy expressed as number of surviving mice infected with herpetic encephalitis at dose of 0 mg/kg; type: functional
HeLa [26] = experiment: Antiviral activity was measured against Coxsackie virus B4 in HeLa cells.; type: functional; conditions: Homo sapiens; how it was run: as §2
Mus musculus [27] = experiment: Toxicity of compound against mice was determined at a concentration of 750 mg/kg; type: organism-based; design: dose 750 mg/kg; conditions: in vivo; how it was run: as §6
Mus musculus [28] = experiment: Toxicity of compound against mice was determined at a concentration of 1200 mg/kg; type: organism-based; design: dose 1200 mg/kg; conditions: in vivo; how it was run: as §6
Mus musculus [29] = experiment: Toxicity of compound against mice was determined at a concentration of 2000 mg/kg; type: organism-based; design: dose 2000 mg/kg; conditions: in vivo; how it was run: as §6
[30] = Antiviral activity was measured against vesicular stomatitis virus in rabbit kidney cells.; type: functional; conditions: Oryctolagus cuniculus; how it was run: as §2
[31] = Antiviral activity was measured against vaccinia virus in rabbit kidney cells.; type: functional; conditions: Oryctolagus cuniculus; how it was run: as §2

SMILES | MCC (WI-38 [3]) [µg/mL] | MCC [4] [µg/mL] | MCC (Vero [5]) [µg/mL] | MCC (Vero [6]) [µg/mL] | MCC [7] [µg/mL] | MCC (WI-38 [9]) [µg/mL] | MCC (Vero [11]) [µg/mL] | MCC (Vero [13]) [µg/mL] | MCC (WI-38 [19]) [µg/mL] | MCC (Vero [20]) [µg/mL] | MCC [21] [µg/mL] | MCC (HeLa [23]) [µg/mL] | MCC (Vero [24]) [µg/mL] | MCC (HeLa [26]) [µg/mL] | other results
Nc1ncnc2c1ncn2[C@@H]1O[C@H](CO)[C@@H](O)[C@@H]1O [VIDARABINE] | ≥ 100 | ≥ 200 | > 100 | 150 | 10 | > 100 | 150 | > 100 | > 100 | ≥ 200 | 20 | ≥ 200 | > 100 | > 100 | IC50 [1]: > 200 µg/mL; MCC (HeLa [2]): 150 µg/mL; Efficacy (Mus musculus [8]): 0 mg/kg; IC50 [10]: 15 µg/mL (≈ 56.1 µM); No. of dead mice (Mus musculus [12]): 0; No. of dead mice (Mus musculus [14]): 0; IC50 [15]: 31 µg/mL (≈ 116 µM); MCC [16]: 2 µg/mL; IC50 [17]: 27 µg/mL (≈ 101 µM); Efficacy (Mus musculus [18]): 0 mg/kg; MCC [22]: 70 µg/mL; Efficacy (Mus musculus [25]): 0 mg/kg; No. of dead mice (Mus musculus [27]): 0; No. of dead mice (Mus musculus [28]): 0; No. of dead mice (Mus musculus [29]): 0
Nc1nc2c(ncn2COCCO)c(=O)[nH]1 [ACYCLOVIR] |  |  |  |  |  |  |  |  |  |  |  |  |  |  | No. of dead mice (Mus musculus [12]): 0; No. of dead mice (Mus musculus [14]): 0; Efficacy (Mus musculus [25]): 0 mg/kg; No. of dead mice (Mus musculus [27]): 1; No. of dead mice (Mus musculus [28]): 7; No. of dead mice (Mus musculus [29]): 7
O=c1ccn(C2O[C@H](CO)[C@H](O)[C@H]2O)c(=O)[nH]1 (stereo not given in full) | > 400 | > 400 | > 400 | > 400 | 300 | > 400 | > 400 | > 400 | > 400 | > 400 | 300 | > 400 | > 400 | > 400 | MCC [30]: > 200 µg/mL; MCC [16]: 150 µg/mL
Nc1nccc2c1ncn2[C@@H]1C[C@H](CO)[C@@H](O)[C@H]1O [3-DEAZAARISTEROMYCIN A] | > 400 | > 400 | > 400 | 0.2 | > 400 | > 400 | 2 | 0.7 | > 400 | ≥ 400 | > 400 | ≥ 400 | > 400 | > 400 | MCC (HeLa [2]): 2 µg/mL; MCC [30]: 0.7 µg/mL; MCC [31]: 2 µg/mL
Nc1nc(O)c2c(n1)[nH]c[n+]2C1O[C@H](CO)[C@H](O)[C@H]1O (stereo not given in full) | > 400 | > 400 | > 200 | > 200 | > 400 | > 200 | > 200 | > 200 | > 200 | 400 | > 400 | > 400 | > 200 | > 400 | 
Nc1nc(S)c2ncn(C3O[C@H](CO)[C@H](O)[C@H]3O)c2n1 (stereo not given in full) | ≥ 400 | > 400 | > 200 | > 200 | > 400 | > 200 | > 200 | > 200 | > 200 | ≥ 200 | > 400 | ≥ 200 | > 200 | > 200 | 
NC(=O)c1ncn([C@H]2O[C@H](CO)[C@H](O)[C@H]2O)c1N | > 400 | > 400 | > 400 | > 400 | > 400 | > 400 | > 400 | > 300 | > 400 | > 400 | > 400 | > 400 | > 400 | > 400 | 
